{
  "source": "ChEMBL document CHEMBL1177854",
  "about": "“Synthesis of bile acid derivatives and in vitro cytotoxic activity with pro-apoptotic process on multiple myeloma (KMS-11), glioblastoma multiforme (GBM), and colonic carcinoma (HCT-116) human cell lines” (Eur J Med Chem, 2010)",
  "key": {"[1]": {"test": "Cytotoxicity against human KMS11 cells after 24 hrs by neutral red uptake assay", "assay_type": "functional, cell-based", "conditions": "KMS-11, 24 h", "method_in_brief": "(§1)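 GBM-12 (brain tumour line), KMS-11 myeloma or HCT-116 colon carcinoma cells exposed to compound for 24 h; viability read by neutral red uptake. IC50 taken from dose-response curves; mean of three experiments ± standard error.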"}, "GBM [2]": {"test_system": "GBM", "test": "Cytotoxicity against human GBM cells after 24 hrs by neutral red uptake assay", "assay_type": "functional, cell-based", "method_in_brief": "as §1"}, "HCT-116 [3]": {"test_system": "HCT-116", "test": "Cytotoxicity against human HCT116 cells after 24 hrs by neutral red uptake assay", "assay_type": "functional, cell-based", "conditions": "HCT-116, 24 h", "method_in_brief": "as §1"}, "[4]": {"test": "Lipophilicity, log P of the compound", "assay_type": "physicochemical", "conditions": "octanol/water", "method_in_brief": "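Log P calculated in silico with the ALogP program; not measured experimentally.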"}, "KMS-11 [5]": {"test_system": "KMS-11", "test": "Induction of apoptosis in human KMS11 cells assessed as dead cells at 20 uM after 24 hrs using annexin V stain by FACSCalibur flow cytometry", "assay_type": "functional", "method_in_brief": "(§2)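 Cells were exposed to compound for 24 h alongside untreated control cultures. They were then labelled with FITC-conjugated annexin V to mark early apoptosis. The percentage of apoptotic cells was read by flow cytometry.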"}, "GBM [6]": {"test_system": "GBM", "test": "Induction of apoptosis in human GBM cells assessed as dead cells at 20 uM after 24 hrs using annexin V stain by FACSCalibur flow cytometry", "assay_type": "functional"}, "HCT-116 [7]": {"test_system": "HCT-116", "test": "Induction of apoptosis in human HCT116 cells assessed as dead cells at 20 uM after 24 hrs using annexin V stain by FACSCalibur flow cytometry", "assay_type": "functional", "method_in_brief": "as §2"}, "KMS-11 [8]": {"test_system": "KMS-11", "test": "Induction of apoptosis in human KMS11 cells assessed as apoptotic nuclei at 10 uM after 24 hrs by microscopy relative to control", "assay_type": "functional"}, "KMS-11 [9]": {"test_system": "KMS-11", "test": "Induction of apoptosis in human KMS11 cells assessed as apoptotic nuclei at 20 uM after 24 hrs by microscopy relative to control", "assay_type": "functional"}, "KMS-11 [10]": {"test_system": "KMS-11", "test": "Induction of apoptosis in human KMS11 cells assessed as apoptotic nuclei at 40 uM after 24 hrs by microscopy relative to control", "assay_type": "functional"}, "KMS-11 [11]": {"test_system": "KMS-11", "test": "Induction of apoptosis in human KMS11 cells assessed as DNA fragmentation after 48 hrs", "assay_type": "functional, cell-based", "method_in_brief": "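KMS-11 cultures treated for 48 h; culture supernatants run on agarose gel electrophoresis against a 100 bp DNA ladder to detect DNA fragmentation.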"}},
  "note": "Active and inactive are the calls of the source. The rule behind the calls is not given here.",
  "data": [
    {"smiles": "C[C@H](CCC(=O)NN1CCN(C)CC1)[C@H]1CC[C@H]2[C@@H]3[C@@H](O)C[C@@H]4C[C@H](O)CC[C@]4(C)[C@H]3CC[C@]12C", "values": [
      {"measurement": "IC50", "setting": "[1]", "value": "> 50", "unit": "µM"},
      {"measurement": "IC50", "setting": "GBM [2]", "value": "> 50", "unit": "µM"},
      {"measurement": "IC50", "setting": "HCT-116 [3]", "value": "> 50", "unit": "µM"},
      {"measurement": "logP", "setting": "[4]; read-out: logP", "value": 3.26}
    ]},
    {"smiles": "C[C@H](CCC(=O)NN1CCN(C)CC1)[C@H]1CC[C@H]2[C@@H]3[C@H](O)C[C@@H]4C[C@H](O)CC[C@]4(C)[C@H]3C[C@H](O)[C@]12C", "values": [
      {"measurement": "IC50", "setting": "[1]", "value": "> 50", "unit": "µM"},
      {"measurement": "IC50", "setting": "GBM [2]", "value": "> 50", "unit": "µM"},
      {"measurement": "IC50", "setting": "HCT-116 [3]", "value": "> 50", "unit": "µM"},
      {"measurement": "logP", "setting": "[4]; read-out: logP", "value": 2.16}
    ]},
    {"smiles": "C[C@H](CCC(=O)N1CCN(C/C=C/c2ccccc2)CC1)[C@H]1CC[C@H]2[C@@H]3[C@H](O)C[C@@H]4C[C@H](O)CC[C@]4(C)[C@H]3C[C@H](O)[C@]12C", "values": [
      {"measurement": "IC50", "setting": "[1]", "value": "> 50", "unit": "µM"},
      {"measurement": "IC50", "setting": "GBM [2]", "value": "> 50", "unit": "µM"},
      {"measurement": "IC50", "setting": "HCT-116 [3]", "value": "> 50", "unit": "µM"},
      {"measurement": "logP", "setting": "[4]; read-out: logP", "value": 4.71}
    ]},
    {"smiles": "C[C@H](CCC(=O)N1CCN(C/C=C/c2ccccc2)CC1)[C@H]1CC[C@H]2[C@@H]3[C@@H](O)C[C@@H]4C[C@H](O)CC[C@]4(C)[C@H]3CC[C@]12C", "values": [
      {"measurement": "IC50", "setting": "[1]", "value": 28.1, "unit": "µM"},
      {"measurement": "IC50", "setting": "GBM [2]", "value": 24.7, "unit": "µM"},
      {"measurement": "IC50", "setting": "HCT-116 [3]", "value": 31.4, "unit": "µM"},
      {"measurement": "logP", "setting": "[4]; read-out: logP", "value": 5.81},
      {"measurement": "Activity", "setting": "KMS-11 [5]", "value": 96, "unit": "%"},
      {"measurement": "Activity", "setting": "GBM [6]", "value": 78, "unit": "%"},
      {"measurement": "Activity", "setting": "HCT-116 [7]", "value": 45, "unit": "%"},
      {"measurement": "Activity", "setting": "KMS-11 [8]", "value": 84, "unit": "%"},
      {"measurement": "Activity", "setting": "KMS-11 [9]", "value": 59, "unit": "%"},
      {"measurement": "Activity", "setting": "KMS-11 [10]", "value": 35, "unit": "%"},
      {"measurement": "Activity", "setting": "KMS-11 [11]", "value": "Active"}
    ]},
    {"smiles": "C[C@H](CCC(=O)O)[C@H]1CC[C@H]2[C@@H]3[C@H](O)C[C@@H]4C[C@H](O)CC[C@]4(C)[C@H]3C[C@H](O)[C@]12C", "note": "[CHOLIC ACID]", "values": [
      {"measurement": "IC50", "setting": "[1]", "value": "> 50", "unit": "µM"},
      {"measurement": "IC50", "setting": "GBM [2]", "value": "> 50", "unit": "µM"},
      {"measurement": "IC50", "setting": "HCT-116 [3]", "value": "> 50", "unit": "µM"},
      {"measurement": "logP", "setting": "[4]", "value": 2.912}
    ]},
    {"smiles": "C[C@H](CCC(=O)O)[C@H]1CC[C@H]2[C@@H]3[C@@H](O)C[C@@H]4C[C@H](O)CC[C@]4(C)[C@H]3CC[C@]12C", "note": "[URSODIOL]", "values": [
      {"measurement": "IC50", "setting": "[1]", "value": "> 50", "unit": "µM"},
      {"measurement": "IC50", "setting": "GBM [2]", "value": "> 50", "unit": "µM"},
      {"measurement": "IC50", "setting": "HCT-116 [3]", "value": "> 50", "unit": "µM"},
      {"measurement": "logP", "setting": "[4]", "value": 4.014}
    ]},
    {"smiles": "C[C@H](CCC(=O)O)[C@H]1CC[C@H]2[C@@H]3[C@H](O)C[C@@H]4C[C@H](O)CC[C@]4(C)[C@H]3CC[C@]12C", "note": "[CHENODIOL]", "values": [
      {"measurement": "IC50", "setting": "[1]", "value": "> 50", "unit": "µM"},
      {"measurement": "IC50", "setting": "GBM [2]", "value": "> 50", "unit": "µM"},
      {"measurement": "IC50", "setting": "HCT-116 [3]", "value": "> 50", "unit": "µM"},
      {"measurement": "logP", "setting": "[4]", "value": 4.014}
    ]},
    {"smiles": "C[C@H](CCC(=O)NN1CCN(C)CC1)[C@H]1CC[C@H]2[C@@H]3[C@H](O)C[C@@H]4C[C@H](O)CC[C@]4(C)[C@H]3CC[C@]12C", "values": [
      {"measurement": "IC50", "setting": "[1]", "value": "≥ 50", "unit": "µM"},
      {"measurement": "IC50", "setting": "GBM [2]", "value": "≥ 50", "unit": "µM"},
      {"measurement": "IC50", "setting": "HCT-116 [3]", "value": "> 50", "unit": "µM"},
      {"measurement": "logP", "setting": "[4]; read-out: logP", "value": 3.26}
    ]},
    {"smiles": "C[C@H](CCC(=O)N1CCN(C/C=C/c2ccccc2)CC1)[C@H]1CC[C@H]2[C@@H]3[C@H](O)C[C@@H]4C[C@H](O)CC[C@]4(C)[C@H]3CC[C@]12C", "values": [
      {"measurement": "IC50", "setting": "[1]", "value": 8.5, "unit": "µM"},
      {"measurement": "IC50", "setting": "GBM [2]", "value": 16.5, "unit": "µM"},
      {"measurement": "IC50", "setting": "HCT-116 [3]", "value": 18.5, "unit": "µM"},
      {"measurement": "logP", "setting": "[4]; read-out: logP", "value": 5.81}
    ]}
  ]
}
